# Laboratory results as given in ChEMBL document CHEMBL1144320, “Structure-activity relations of azafluorenone and azaanthraquinone as antimicrobial compounds” (2005).
# How the values were obtained:
# Format in all cases: functional
# Escherichia coli = assay: Minimum inhibitory concentration against Escherichia coli
# How it was run: (§1)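 MIC by 2-fold broth dilution in peptone medium containing compound; bacteria grown in test tubes at 37 °C for 2 days. Strains: S. aureus NCTC 8530, B. subtilis IFO 3007, E. coli IFO 3545, P. vulgaris IFO 3851, P. aeruginosa IFO 3080.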
# [1] = Minimum inhibitory concentration against Penicillium chrysogenum
# How it was run: (§2)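 Strains: S. cerevisiae IFO 0203, S. pombe IFO 0342, C. utilis OUT 6020, R. rubra IFO 0001, A. niger ATCC 6275, P. chrysogenum IFO 4626, R. chinensis IFO 4768, M. mucedo IFO 7684.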
# Mucor mucedo = assay: Minimum inhibitory concentration against Mucor mucedo; how it was run: as §2
# [2] = test system: Schizosaccharomyces pombe; assay: Minimum inhibitory concentration against Schizosaccharomyces pombe; how it was run: as §2
# Bacillus subtilis = assay: Minimum inhibitory concentration against Bacillus subtilis; how it was run: as §1
# [3] = test system: Rhizopus microsporus var. chinensis; assay: Minimum inhibitory concentration against Rhizopus chinensis; how it was run: as §2
# Pseudomonas aeruginosa = assay: Minimum inhibitory concentration against Pseudomonas aeruginosa; how it was run: as §1
# Aspergillus niger = assay: Minimum inhibitory concentration against Aspergillus niger; how it was run: as §2
# Cyberlindnera jadinii = assay: Minimum inhibitory concentration against Candida utilis; settings: Williopsis jadinii; how it was run: as §2
# Proteus vulgaris = assay: Minimum inhibitory concentration against Proteus vulgaris; how it was run: as §1
# Rhodotorula mucilaginosa = assay: Minimum inhibitory concentration against Rhodotorula rubra; how it was run: as §2
# Saccharomyces cerevisiae = assay: Minimum inhibitory concentration against Saccharomyces cerevisiae; how it was run: as §2
# Staphylococcus aureus = assay: Minimum inhibitory concentration against Staphylococcus aureus; how it was run: as §1
Structure (SMILES),MIC (Escherichia coli),MIC [1],MIC (Mucor mucedo),MIC [2],MIC (Bacillus subtilis),MIC [3],MIC (Pseudomonas aeruginosa),MIC (Aspergillus niger),MIC (Cyberlindnera jadinii),MIC (Proteus vulgaris),MIC (Rhodotorula mucilaginosa),MIC (Saccharomyces cerevisiae),MIC (Staphylococcus aureus)
O=C1c2cnccc2C(=O)c2sccc21,100 µg/mL,0.78 µg/mL,3.13 µg/mL,0.39 µg/mL,6.25 µg/mL,6.25 µg/mL,1.56 µg/mL,0.78 µg/mL,3.13 µg/mL,50 µg/mL,1.56 µg/mL,1.56 µg/mL,1.56 µg/mL
Cc1cnc2c(c1)C(=O)c1cccc(O)c1C2=O,> 100 µg/mL,25 µg/mL,25 µg/mL,12.5 µg/mL,6.25 µg/mL,> 100 µg/mL,25 µg/mL,> 100 µg/mL,25 µg/mL,100 µg/mL,50 µg/mL,100 µg/mL,12.5 µg/mL
O=C1c2ccncc2C(=O)c2c(O)cccc21,> 100 µg/mL,1.56 µg/mL,3.13 µg/mL,0.78 µg/mL,3.13 µg/mL,12.5 µg/mL,3.13 µg/mL,3.13 µg/mL,12.5 µg/mL,25 µg/mL,3.13 µg/mL,3.13 µg/mL,1.56 µg/mL
O=C1c2cnccc2C(=O)c2c(O)cccc21,> 100 µg/mL,1.56 µg/mL,6.25 µg/mL,0.2 µg/mL,3.13 µg/mL,6.25 µg/mL,3.13 µg/mL,3.13 µg/mL,6.25 µg/mL,25 µg/mL,3.13 µg/mL,3.13 µg/mL,1.56 µg/mL
COc1cccc2c1C(=O)c1ccncc1C2=O,> 100 µg/mL,12.5 µg/mL,12.5 µg/mL,1.56 µg/mL,6.25 µg/mL,25 µg/mL,6.25 µg/mL,12.5 µg/mL,25 µg/mL,50 µg/mL,12.5 µg/mL,25 µg/mL,12.5 µg/mL
Cc1ccnc2c1C(=O)c1c(O)ccc(O)c1C2=O,> 100 µg/mL,6.25 µg/mL,12.5 µg/mL,6.25 µg/mL,6.25 µg/mL,12.5 µg/mL,12.5 µg/mL,50 µg/mL,12.5 µg/mL,100 µg/mL,12.5 µg/mL,12.5 µg/mL,12.5 µg/mL
COc1cccc2c1C(=O)c1cnccc1C2=O,> 100 µg/mL,12.5 µg/mL,25 µg/mL,3.13 µg/mL,3.13 µg/mL,25 µg/mL,6.25 µg/mL,12.5 µg/mL,25 µg/mL,50 µg/mL,6.25 µg/mL,25 µg/mL,12.5 µg/mL

# Now from value to molecule:
MIC (Escherichia coli),MIC [1],MIC (Mucor mucedo),MIC [2],MIC (Bacillus subtilis),MIC [3],MIC (Pseudomonas aeruginosa),MIC (Aspergillus niger),MIC (Cyberlindnera jadinii),MIC (Proteus vulgaris),MIC (Rhodotorula mucilaginosa),MIC (Saccharomyces cerevisiae),MIC (Staphylococcus aureus),Structure (SMILES)
> 100 µg/mL,50 µg/mL,50 µg/mL,25 µg/mL,25 µg/mL,> 100 µg/mL,50 µg/mL,100 µg/mL,50 µg/mL,50 µg/mL,50 µg/mL,100 µg/mL,25 µg/mL,Cc1ccnc2c1C(=O)c1ccccc1C2=O [CLEISTOPHOLINE]
> 100 µg/mL,3.13 µg/mL,6.25 µg/mL,3.13 µg/mL,3.13 µg/mL,12.5 µg/mL,6.25 µg/mL,12.5 µg/mL,12.5 µg/mL,50 µg/mL,6.25 µg/mL,12.5 µg/mL,6.25 µg/mL,O=C1c2ccccc2C(=O)c2cnccc21
> 100 µg/mL,25 µg/mL,50 µg/mL,12.5 µg/mL,12.5 µg/mL,> 100 µg/mL,25 µg/mL,> 100 µg/mL,50 µg/mL,50 µg/mL,50 µg/mL,100 µg/mL,12.5 µg/mL,Cc1ccnc2c1C(=O)c1cccc(O)c1C2=O
> 100 µg/mL,50 µg/mL,> 100 µg/mL,50 µg/mL,100 µg/mL,> 100 µg/mL,100 µg/mL,100 µg/mL,100 µg/mL,100 µg/mL,100 µg/mL,100 µg/mL,> 100 µg/mL,Cc1ccnc2c1C(=O)c1ccccc1-2 [ONYCHINE]
> 100 µg/mL,50 µg/mL,100 µg/mL,100 µg/mL,50 µg/mL,> 100 µg/mL,50 µg/mL,100 µg/mL,100 µg/mL,100 µg/mL,100 µg/mL,> 100 µg/mL,100 µg/mL,Cc1ccnc2c1-c1ccccc1C2=O
